According to the M2OR odorant receptor database:

What was measured:
Conditions in all cases: stereoisomer not certain
[1] = molecular target: OR10G2 (Homo sapiens) (UniProt Q8NGC3)
Outline: (§1)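 Each receptor–molecule pair is labelled responsive or non-responsive (inactive) according to whether the original authors judged the measured signal statistically different from baseline. The data were taken from the main text and supplementary material of published papers and checked for typos and inconsistencies. Assay methods differed by source, with transient luciferase assays in mammalian cell lines being common.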

[2] = molecular target: OR10G3 (Homo sapiens) (UniProt Q8NGC4)
OR10G3 (Homo sapiens), sequence (Q8NGC4 whole entry): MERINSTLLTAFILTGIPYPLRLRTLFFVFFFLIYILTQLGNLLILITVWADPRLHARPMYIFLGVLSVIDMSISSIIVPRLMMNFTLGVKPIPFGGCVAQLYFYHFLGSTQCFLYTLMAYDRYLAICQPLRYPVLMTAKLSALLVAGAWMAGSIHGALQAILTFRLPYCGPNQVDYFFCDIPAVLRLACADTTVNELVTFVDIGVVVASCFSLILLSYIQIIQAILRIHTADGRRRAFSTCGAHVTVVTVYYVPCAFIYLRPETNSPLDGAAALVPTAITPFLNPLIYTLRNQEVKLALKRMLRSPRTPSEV
Outline: as §1

[3] = molecular target: OR10G4 (Homo sapiens) (UniProt Q8NGN3)
OR10G4 (Homo sapiens), sequence (Q8NGN3 whole entry): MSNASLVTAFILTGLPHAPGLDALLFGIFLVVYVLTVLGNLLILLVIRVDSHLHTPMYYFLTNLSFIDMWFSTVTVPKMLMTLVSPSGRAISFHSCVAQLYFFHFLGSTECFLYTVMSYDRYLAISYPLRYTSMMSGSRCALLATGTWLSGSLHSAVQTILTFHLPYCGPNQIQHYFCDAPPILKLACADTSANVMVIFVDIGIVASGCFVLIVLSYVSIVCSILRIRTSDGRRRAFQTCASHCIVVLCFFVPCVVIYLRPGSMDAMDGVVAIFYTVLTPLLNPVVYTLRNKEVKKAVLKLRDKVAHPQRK
Outline: as §1

[4] = molecular target: OR10G6 (Homo sapiens) (UniProt Q8NH81)
OR10G6 (Homo sapiens), sequence (Q8NH81 whole entry): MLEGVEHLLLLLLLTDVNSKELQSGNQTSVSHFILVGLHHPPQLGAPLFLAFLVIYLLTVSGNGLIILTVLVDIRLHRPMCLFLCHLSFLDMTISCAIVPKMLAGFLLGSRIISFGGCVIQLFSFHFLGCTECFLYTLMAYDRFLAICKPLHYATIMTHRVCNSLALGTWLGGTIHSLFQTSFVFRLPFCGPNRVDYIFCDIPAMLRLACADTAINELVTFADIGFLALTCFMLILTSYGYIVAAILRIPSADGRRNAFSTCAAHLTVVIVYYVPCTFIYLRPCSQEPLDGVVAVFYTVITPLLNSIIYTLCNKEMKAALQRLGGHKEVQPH
Outline: as §1

[5] = molecular target: OR10G7 (Homo sapiens) (UniProt Q8NGN6)
OR10G7 (Homo sapiens), sequence (Q8NGN6 whole entry): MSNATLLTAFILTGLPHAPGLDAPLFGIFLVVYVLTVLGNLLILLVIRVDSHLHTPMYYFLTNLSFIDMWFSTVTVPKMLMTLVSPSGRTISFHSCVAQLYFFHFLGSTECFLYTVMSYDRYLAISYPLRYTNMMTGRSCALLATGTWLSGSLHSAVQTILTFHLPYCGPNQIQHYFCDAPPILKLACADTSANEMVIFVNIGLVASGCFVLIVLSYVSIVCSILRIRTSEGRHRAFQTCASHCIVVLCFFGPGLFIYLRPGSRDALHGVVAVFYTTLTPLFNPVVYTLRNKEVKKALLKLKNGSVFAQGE
Outline: as §1

[6] = molecular target: OR10G8 (Homo sapiens) (UniProt Q8NGN5)
OR10G8 (Homo sapiens), sequence (Q8NGN5 whole entry): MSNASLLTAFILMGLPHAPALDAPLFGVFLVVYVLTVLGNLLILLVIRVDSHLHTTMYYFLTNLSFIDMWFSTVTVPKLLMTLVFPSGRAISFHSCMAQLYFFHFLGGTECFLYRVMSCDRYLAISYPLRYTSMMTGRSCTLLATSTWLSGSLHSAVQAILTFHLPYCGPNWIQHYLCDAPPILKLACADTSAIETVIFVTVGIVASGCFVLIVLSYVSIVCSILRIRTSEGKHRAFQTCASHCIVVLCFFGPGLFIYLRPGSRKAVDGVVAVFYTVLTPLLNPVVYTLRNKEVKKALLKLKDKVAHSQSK
Outline: as §1

[7] = molecular target: OR10G9 (Homo sapiens) (UniProt Q8NGN4)
OR10G9 (Homo sapiens), sequence (Q8NGN4 whole entry): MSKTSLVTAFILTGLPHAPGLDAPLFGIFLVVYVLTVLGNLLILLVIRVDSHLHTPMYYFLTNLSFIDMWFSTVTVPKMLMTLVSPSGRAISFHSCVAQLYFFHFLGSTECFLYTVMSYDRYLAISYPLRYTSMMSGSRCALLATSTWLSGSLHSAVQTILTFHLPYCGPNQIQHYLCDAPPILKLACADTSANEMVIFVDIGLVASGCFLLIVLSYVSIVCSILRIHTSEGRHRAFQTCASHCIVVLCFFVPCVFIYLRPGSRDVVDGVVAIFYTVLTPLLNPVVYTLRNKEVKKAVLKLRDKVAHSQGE
Outline: as §1

[8] = molecular target: OR10H1 (Homo sapiens) (UniProt Q9Y4A9)
OR10H1 (Homo sapiens), sequence (Q9Y4A9 whole entry): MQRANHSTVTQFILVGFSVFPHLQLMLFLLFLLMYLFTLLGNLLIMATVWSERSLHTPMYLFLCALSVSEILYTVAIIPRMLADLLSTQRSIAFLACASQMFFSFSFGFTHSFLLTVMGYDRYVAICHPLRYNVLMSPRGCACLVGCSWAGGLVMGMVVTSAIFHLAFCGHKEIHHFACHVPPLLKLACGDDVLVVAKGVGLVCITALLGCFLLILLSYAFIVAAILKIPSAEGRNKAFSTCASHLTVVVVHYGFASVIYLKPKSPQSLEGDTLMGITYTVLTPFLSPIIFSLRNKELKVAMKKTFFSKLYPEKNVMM
Outline: as §1

[9] = molecular target: T1, OR10H2 (Homo sapiens) (UniProt O60403)
T1 sequence (whole entry): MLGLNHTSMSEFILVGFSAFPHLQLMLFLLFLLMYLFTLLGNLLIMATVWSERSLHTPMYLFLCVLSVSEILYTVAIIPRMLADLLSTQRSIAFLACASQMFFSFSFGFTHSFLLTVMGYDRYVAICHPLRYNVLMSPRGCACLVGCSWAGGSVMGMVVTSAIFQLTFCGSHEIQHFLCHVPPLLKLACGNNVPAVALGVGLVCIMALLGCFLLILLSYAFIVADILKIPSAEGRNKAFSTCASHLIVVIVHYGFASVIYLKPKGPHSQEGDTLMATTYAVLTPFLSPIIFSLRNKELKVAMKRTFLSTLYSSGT
Outline: as §1

[10] = molecular target: OR10D3 (Homo sapiens) (UniProt Q8NH80)
OR10D3 (Homo sapiens), sequence (Q8NH80 whole entry): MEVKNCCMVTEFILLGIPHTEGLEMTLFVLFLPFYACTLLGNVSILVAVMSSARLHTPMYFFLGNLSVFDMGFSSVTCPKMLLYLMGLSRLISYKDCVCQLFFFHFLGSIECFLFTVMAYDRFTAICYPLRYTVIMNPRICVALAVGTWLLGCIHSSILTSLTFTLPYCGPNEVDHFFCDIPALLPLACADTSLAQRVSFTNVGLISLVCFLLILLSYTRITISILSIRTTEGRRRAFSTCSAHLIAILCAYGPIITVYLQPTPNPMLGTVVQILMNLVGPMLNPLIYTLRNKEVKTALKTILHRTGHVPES
Outline: as §1

Measured: odorant receptor agonist call;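 further: active if original authors judged signal statistically different from baseline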

OR10G2 (Homo sapiens), sequence (Q8NGC3 whole entry): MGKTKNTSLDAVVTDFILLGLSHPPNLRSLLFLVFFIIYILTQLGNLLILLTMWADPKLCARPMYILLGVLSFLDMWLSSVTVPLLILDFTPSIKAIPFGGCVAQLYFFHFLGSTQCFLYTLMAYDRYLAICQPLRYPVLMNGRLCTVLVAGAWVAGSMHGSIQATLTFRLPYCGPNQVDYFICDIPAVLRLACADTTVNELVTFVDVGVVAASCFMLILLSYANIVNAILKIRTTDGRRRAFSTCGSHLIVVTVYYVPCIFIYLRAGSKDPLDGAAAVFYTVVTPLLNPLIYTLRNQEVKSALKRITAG

Cc1c([N+](=O)[O-])c(C)c([N+](=O)[O-])c(C(C)(C)C)c1[N+](=O)[O-]
inactive: [1] | [2] | [3] | [4] | [5] | [6] | [7] | [8] | [9]

O=CC=Cc1ccccc1
active: [9]

C=CCOC(=O)Cc1ccccc1
inactive: [10] | [1] | [2] | [3] | [4] | [5] | [6] | [7] | [8] | [9]
